Data: ChEMBL document CHEMBL1126013, “Synthesis and evaluation of some water-soluble prodrugs and derivatives of taxol with antitumor activity” (J Med Chem, 1992)

Key:
Mus musculus [1] = test: Antitumor activity of taxoland the derivative against mammary carcinoma xenograft in mice; format: functional
Method in brief: (§1)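 MX-1 human mammary carcinoma xenograft implanted under the renal capsule in mice. Study run at the National Cancer Institute following NIH Publication No. 84-2635. Tumor weights recorded at the start and at the end. Survivors counted after 11 days. %T/C = (Δ tumor weight treated/Δ tumor weight control) × 100 where the tumor grows, and (Δ tumor weight treated/initial control tumor weight) × 100 where it regresses.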

Mus musculus [2] = test: Tumor growth or regression measured as Percent treated by control at a dose of 4.13 mg/Kg to mice with MX-1 xenograft; format: functional
Method in brief: (§2)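 Subrenal capsule human mammary carcinoma (MX-1) xenograft in mice, run at the National Cancer Institute by NIH Publication No. 84-2635 procedures. Initial and final average tumor weights recorded, with survivors counted after 11 days. %T/C is (Δ tumor weight treated/Δ tumor weight controls)×100 for growing tumors. For regressing tumors it is (Δ tumor weight treated/initial control tumor weight)×100.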

B16 [3] = test: Concentration required to inhibit the proliferation of B16 melanoma cells was determined; format: functional, cell-based; details: Mus musculus
Mus musculus [4] = test: Initial average tumor weight was measured in mice induced with human mammary carcinoma at a dose of 4.13 mg/Kg; format: functional; method in brief: as §1
Mus musculus [5] = test: Number of survivors after 11 days at a dose of 16.5 mg/Kg tested in 4 mice; format: functional
Method in brief: (§3)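 MX-1 human mammary carcinoma xenograft implanted under the renal capsule of mice. The study was run at the National Cancer Institute following the procedures of NIH Publication No. 84-2635. Average tumor weight was recorded at the start and end of treatment, and survivors were counted after 11 days. Dosed groups were compared with an untreated control group.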

Mus musculus [6] = test: Number of survivors after 11 days at a dose of 4.13 mg/Kg tested in 5 mice; format: functional; method in brief: as §3
Mus musculus [7] = test: Initial average tumor weight was measured in mice induced with human mammary carcinoma at a dose of 16.5 mg/Kg; format: functional; method in brief: as §1
Mus musculus [8] = test: Final average tumor weight was measured in mice induced with human mammary carcinoma at a dose of 4.13 mg/Kg; format: functional; method in brief: as §1
Mus musculus [9] = test: Tumor growth or regression measured as Percent treated by control at a dose of 33 mg/Kg to mice with MX-1 xenograft; CR refers to complete remission or when the tumor is no longer detectable; format: functional, organism-based; method in brief: as §1
B16 [10] = test: Percentage change in cell number of B16 melanoma cells treated with 10e-6 M dose; format: functional, Mus musculus
Method in brief: (§4)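 B16 melanoma cells exposed to 10⁻⁵ or 10⁻⁶ M compound for 8 h, then rinsed three times with fresh medium. Cells then grown in drug-free medium for 48 h and counted. Result given as percent change relative to the cell number at time zero. Controls are the average of three experiments.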

B16 [11] = test: Relative effect on B16 melanoma cell proliferation was determined [IC50 (taxol)/IC50 (derivative)]; format: functional, Mus musculus
[12] = Solubility in water; format: physicochemical; details: read-out: S
Mus musculus [13] = test: Initial average tumor weight was measured in mice induced with human mammary carcinoma at a dose of 33 mg/Kg; format: functional; method in brief: as §1
Mus musculus [14] = test: Initial average tumor weight was measured in mice induced with human mammary carcinoma at a dose of 8.25 mg/Kg; format: functional; method in brief: as §1
Mus musculus [15] = test: Final average tumor weight was measured in mice induced with human mammary carcinoma at a dose of 16.5 mg/Kg; format: functional; method in brief: as §1
Bos taurus = species on record: Bos taurus; test: Relative effect on microtubular assembly (Tubulin polymerized by derivative/tubulin polymerized by taxol); format: functional
Method in brief: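 Bovine brain tubulin, purified from microtubule-associated proteins by phosphocellulose chromatography, used at 10 μM. Turbidity followed at 350 nm. Polymer pelleted at 200000g, 37 °C, 4 min, depolymerized on ice, and protein measured by Bradford.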

Mus musculus [16] = test: Final average tumor weight was measured in mice induced with human mammary carcinoma at a dose of 8.25 mg/Kg; format: functional; method in brief: as §1
B16 [17] = test: Percentage change in cell number of B16 melanoma cells treated with 10e-5 M dose; format: functional, Mus musculus; method in brief: as §4
Mus musculus [18] = test: final average tumor weight was measured in mice induced with human mammary carcinoma at a dose of 33 mg/Kg; format: functional; method in brief: as §2
Mus musculus [19] = test: Tumor growth or regression measured as Percent treated by control at a dose of 16.5 mg/Kg to mice with MX-1 xenograft; format: functional; method in brief: as §1
Mus musculus [20] = test: Number of survivors after 11 days at a dose of 33 mg/Kg tested in 5 mice; format: functional; method in brief: as §3
Mus musculus [21] = test: Tumor growth or regression measured as Percent treated by control at a dose of 8.25 mg/Kg to mice with MX-1 xenograft; format: functional; method in brief: as §2
Mus musculus [22] = test: Number of survivors after 11 days at a dose of 8.25 mg/Kg tested in 4 mice; format: functional; method in brief: as §3
Mus musculus [23] = test: Final average tumor weight was measured in mice induced with human mammary carcinoma at a dose of 6.67 mg/Kg; format: functional; method in brief: as §1
Mus musculus [24] = test: Number of survivors after 11 days at a dose of 4.45 mg/Kg tested in 5 mice; format: functional; method in brief: as §3
Mus musculus [25] = test: Final average tumor weight was measured in mice induced with human mammary carcinoma at a dose of 22.4 mg/Kg; format: functional; method in brief: as §1
Mus musculus [26] = test: Final average tumor weight was measured in mice induced with human mammary carcinoma at a dose of 15 mg/Kg; format: functional; method in brief: as §1
Mus musculus [27] = test: Initial average tumor weight was measured in mice induced with human mammary carcinoma at a dose of 6.67 mg/Kg; format: functional; method in brief: as §1
Mus musculus [28] = test: Number of survivors after 11 days at a dose of 10 mg/Kg tested in 6 mice; format: functional; method in brief: as §3
Mus musculus [29] = test: Tumor growth or regression measured as Percent treated by control at a dose of 15 mg/Kg to mice with MX-1 xenograft; CR refers to complete remission or when the tumor is no longer detectable; format: functional, organism-based; method in brief: as §1
Mus musculus [30] = test: Number of survivors after 11 days at a dose of 6.67 mg/Kg tested in 5 mice; format: functional; method in brief: as §3
Mus musculus [31] = test: Initial average tumor weight was measured in mice induced with human mammary carcinoma at a dose of 4.45 mg/Kg; format: functional; method in brief: as §1
Mus musculus [32] = test: Initial average tumor weight was measured in mice induced with human mammary carcinoma at a dose of 10 mg/Kg; format: functional; method in brief: as §1
Mus musculus [33] = test: Number of survivors after 11 days at a dose of 15 mg/Kg tested in 6 mice; format: functional; method in brief: as §3
Mus musculus [34] = test: Number of survivors after 11 days at a dose of 22.4 mg/Kg tested in 6 mice; format: functional; method in brief: as §3
Mus musculus [35] = test: Final average tumor weight was measured in mice induced with human mammary carcinoma at a dose of 10 mg/Kg; format: functional; method in brief: as §1
Mus musculus [36] = test: Final average tumor weight was measured in mice induced with human mammary carcinoma at a dose of 4.45 mg/Kg; format: functional; method in brief: as §1
Mus musculus [37] = test: Initial average tumor weight was measured in mice induced with human mammary carcinoma at a dose of 22.4 mg/Kg; format: functional; method in brief: as §1
Mus musculus [38] = test: Tumor growth or regression measured as Percent treated by control at a dose of 4.45 mg/Kg to mice with MX-1 xenograft; CR refers to complete remission or when the tumor is no longer detectable; format: functional, organism-based; method in brief: as §2
Mus musculus [39] = test: Initial average tumor weight was measured in mice induced with human mammary carcinoma at a dose of 15 mg/Kg; format: functional; method in brief: as §1
Mus musculus [40] = test: Tumor growth or regression measured as Percent treated by control at a dose of 22.4 mg/Kg to mice with MX-1 xenograft; Tox refers to toxicity or when < 65% of the animals survive the test; format: functional, organism-based; method in brief: as §1
Mus musculus [41] = test: Tumor growth or regression measured as Percent treated by control at a dose of 6.67 mg/Kg to mice with MX-1 xenograft; CR refers to complete remission or when the tumor is no longer detectable; format: functional, organism-based; method in brief: as §2
Mus musculus [42] = test: Tumor growth or regression measured as Percent treated by control at a dose of 10 mg/Kg to mice with MX-1 xenograft; format: functional; method in brief: as §1

CC(=O)O[C@H]1C(=O)[C@]2(C)[C@@H](OC(=O)CN(C)C)C[C@H]3OC[C@@]3(OC(C)=O)[C@H]2[C@H](OC(=O)c2ccccc2)[C@]2(O)C[C@H](OC(=O)[C@H](O)[C@@H](NC(=O)c3ccccc3)c3ccccc3)C(C)=C1C2(C)C.CS(=O)(=O)O
Relative antitumor activity (Mus musculus [1]): 3 | T/C (Mus musculus [2]): 34% | IC50 (B16 [3]): 0.044 µM | Initial average tumor weight (Mus musculus [4]): 0.74 mg | No. of survivors (Mus musculus [5]): 3 | No. of survivors (Mus musculus [6]): 4 | Initial average tumor weight (Mus musculus [7]): 0.59 mg | Final average tumor weight (Mus musculus [8]): 5.66 mg | T/C (Mus musculus [9]): Complete remission | Change in cell number (B16 [10]): 222% | Relative effect (B16 [11]): 0.43 | solubility [12]: > 1870 µM | Initial average tumor weight (Mus musculus [13]): 0.74 mg | Initial average tumor weight (Mus musculus [14]): 0.81 mg | Final average tumor weight (Mus musculus [15]): 0.04 mg | Relative effect (Bos taurus): 0.77 | Final average tumor weight (Mus musculus [16]): 4.19 mg | Change in cell number (B16 [17]): -60% | Final average tumor weight (Mus musculus [18]): 0 mg | T/C (Mus musculus [19]): -93% | No. of survivors (Mus musculus [20]): 4 | T/C (Mus musculus [21]): 23% | No. of survivors (Mus musculus [22]): 4

CC(=O)O[C@H]1C(=O)[C@@]2(C)[C@H]([C@H](OC(=O)c3ccccc3)[C@]3(O)C[C@H](OC(=O)[C@H](O)[C@@H](NC(=O)c4ccccc4)c4ccccc4)C(C)=C1C3(C)C)[C@]1(OC(C)=O)CO[C@@H]1C[C@@H]2O [PACLITAXEL]
Final average tumor weight (Mus musculus [23]): 0 mg | Relative antitumor activity (Mus musculus [1]): 1 | IC50 (B16 [3]): 0.019 µM | No. of survivors (Mus musculus [24]): 5 | Final average tumor weight (Mus musculus [25]): 0 mg | Final average tumor weight (Mus musculus [26]): 0 mg | Initial average tumor weight (Mus musculus [27]): 0.74 mg | No. of survivors (Mus musculus [28]): 6 | Change in cell number (B16 [10]): 252% | T/C (Mus musculus [29]): Complete remission | Relative effect (B16 [11]): 1 | No. of survivors (Mus musculus [30]): 5 | Initial average tumor weight (Mus musculus [31]): 0.79 mg | Initial average tumor weight (Mus musculus [32]): 0.58 mg | No. of survivors (Mus musculus [33]): 6 | No. of survivors (Mus musculus [34]): 3 | Final average tumor weight (Mus musculus [35]): 0.09 mg | Relative effect (Bos taurus): 1 | Final average tumor weight (Mus musculus [36]): 0 mg | Change in cell number (B16 [17]): 75% | Initial average tumor weight (Mus musculus [37]): 0.6 mg | T/C (Mus musculus [38]): Complete remission | Initial average tumor weight (Mus musculus [39]): 0.81 mg | T/C (Mus musculus [40]): Toxic | T/C (Mus musculus [41]): Complete remission | T/C (Mus musculus [42]): -84%
